Measurements reported in ChEMBL document CHEMBL1811805, “Molecular factors governing inhibition of arylimidamides against Leishmania: conservative computational modeling to improve chemotherapies” (Bioorg Med Chem, 2011).

Legend:
Leishmania donovani = assay: Antileishmanial activity against Leishmania donovani axenic amastigotes after 3 days by tetrazolium dye based spectrophotometric analysis at pH 5.5; type: functional, organism-based; settings: 72 h
How it was run: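 Ld1s axenic amastigote-like L. donovani grown in potassium-based medium, pH 5.5, 37 °C; exposed to compounds for three days; tetrazolium dye added and read spectrophotometrically. IC50 (μM) averaged with standard errors, n ≥ 3.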

Leishmania amazonensis = assay: Antileishmanial activity against beta-lactamase transfected Leishmania amazonensis promastigotes infected in macrophages after 72 hrs by spectrophotometric analysis; type: functional, organism-based
How it was run: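 Macrophages plated and adhered overnight; infected with β-lactamase-transfected L. amazonensis promastigotes (MOI 5:1) overnight; compounds added for 72 hours at 34 °C; nitrocefin in lysis buffer added for 3 to 5 hours further; absorbance read at 490 nm. IC50 (μM) averaged with standard errors, n ≥ 3.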

Row | IC50 (Leishmania donovani) | IC50 (Leishmania amazonensis) | SMILES
1 | 5800 nM | 740 nM | CC(C)Oc1cc(NC(=N)c2ccn(C)n2)ccc1-c1ccc(-c2ccc(NC(=N)c3ccn(C)n3)cc2OC(C)C)o1
2 | 1000 nM | 370 nM | CC(C)Oc1cc(NC(=N)c2ncc[nH]2)ccc1-c1ccc(-c2ccc(NC(=N)c3ncc[nH]3)cc2OC(C)C)o1
3 | 5600 nM | > 10000 nM | CC(C)Oc1cc(NC(=N)c2ccc(Cl)cn2)ccc1-c1ccc(-c2ccc(NC(=N)c3ccc(Cl)cn3)cc2OC(C)C)o1
4 | 550 nM | 700 nM | CC(C)Oc1cc(NC(=N)c2ncccn2)ccc1-c1ccc(-c2ccc(NC(=N)c3ncccn3)cc2OC(C)C)o1
5 | 31000 nM | 5000 nM | CC(C)Oc1cc(NC(=N)c2cn(C)cn2)ccc1-c1ccc(-c2ccc(NC(=N)c3cn(C)cn3)cc2OC(C)C)o1
6 | 1400 nM | 170 nM | Cc1nc(C(=N)Nc2ccc(-c3ccc(-c4ccc(NC(=N)c5csc(C)n5)cc4OC(C)C)o3)c(OC(C)C)c2)cs1
7 | 20000 nM | 3700 nM | CC(C)Oc1cc(NC(=N)c2cnccn2)ccc1-c1ccc(-c2ccc(NC(=N)c3cnccn3)cc2OC(C)C)o1
8 | 16000 nM | 900 nM | CC(C)Oc1cc(NC(=N)c2ccc[nH]2)ccc1-c1ccc(-c2ccc(NC(=N)c3ccc[nH]3)cc2OC(C)C)o1
9 | 2500 nM | 590 nM | CC(C)Oc1cc(NC(=N)c2ccc(F)cn2)ccc1-c1ccc(-c2ccc(NC(=N)c3ccc(F)cn3)cc2OC(C)C)o1
10 | 680 nM | 45 nM | CC(C)Oc1cc(NC(=N)c2ccccn2)ccc1-c1ccc(-c2ccc(NC(=N)c3ccccn3)cc2OC(C)C)s1
11 | 1000 nM | 130 nM | COc1ccc(C(=N)Nc2ccc(-c3ccc(-c4ccc(NC(=N)c5ccc(OC)cn5)cc4OC(C)C)o3)c(OC(C)C)c2)nc1
12 | 28000 nM | > 10000 nM | CC(C)Oc1cc(NC(=N)c2ccc(Br)cn2)ccc1-c1ccc(-c2ccc(NC(=N)c3ccc(Br)cn3)cc2OC(C)C)o1
13 | 1100 nM | 95 nM | CC(C)COc1cc(NC(=N)c2ccccn2)ccc1-c1ccc(-c2ccc(NC(=N)c3ccccn3)cc2OCC(C)C)o1
14 | 1900 nM | 270 nM | CC(C)Oc1cc(NC(=N)c2ccc(N3CCCC3)cn2)ccc1-c1ccc(-c2ccc(NC(=N)c3ccc(N4CCCC4)cn3)cc2OC(C)C)o1
15 | 4500 nM | 2700 nM | COc1cccc(C(=N)Nc2ccc(-c3ccc(-c4ccc(NC(=N)c5cccc(OC)n5)cc4OC(C)C)o3)c(OC(C)C)c2)n1
16 | 23000 nM | > 10000 nM | CC(C)COc1cc(NC(=N)c2c[nH]cn2)ccc1-c1ccc(-c2ccc(NC(=N)c3c[nH]cn3)cc2OCC(C)C)o1
17 | 2400 nM | 490 nM | CC(C)COc1cc(NC(=N)c2ncccn2)ccc1-c1ccc(-c2ccc(NC(=N)c3ncccn3)cc2OCC(C)C)o1
18 | 1100 nM | 1100 nM | CC(C)Oc1cc(NC(=N)c2cccnn2)ccc1-c1ccc(-c2ccc(NC(=N)c3cccnn3)cc2OC(C)C)o1
19 | 21000 nM | 1700 nM | CC(C)Oc1cc(NC(=N)c2csc(N)n2)ccc1-c1ccc(-c2ccc(NC(=N)c3csc(N)n3)cc2OC(C)C)o1
20 | > 100000 nM | 220 nM | CC(=O)Nc1nc(C(=N)Nc2ccc(-c3ccc(-c4ccc(NC(=N)c5csc(NC(C)=O)n5)cc4OC(C)C)o3)c(OC(C)C)c2)cs1
21 | 820 nM | 640 nM | CC(C)Oc1cc(NC(=N)c2ccc(N)cn2)ccc1-c1ccc(-c2ccc(NC(=N)c3ccc(N)cn3)cc2OC(C)C)o1
22 | 3600 nM | 810 nM | CC(=O)N(C)c1nc(C(=N)Nc2ccc(-c3ccc(-c4ccc(NC(=N)c5csc(N(C)C(C)=O)n5)cc4OC(C)C)o3)c(OC(C)C)c2)cs1
23 | 1300 nM | 300 nM | CNc1nc(C(=N)Nc2ccc(-c3ccc(-c4ccc(NC(=N)c5csc(NC)n5)cc4OC(C)C)o3)c(OC(C)C)c2)cs1
24 | 5100 nM | > 10000 nM | CC(C)CCOc1cc(NC(=N)c2ccccn2)ccc1-c1ccc(-c2ccc(NC(=N)c3ccccn3)cc2OCCC(C)C)o1
25 | 7900 nM | 320 nM | CC(C)CCOc1cc(NC(=N)c2ncccn2)ccc1-c1ccc(-c2ccc(NC(=N)c3ncccn3)cc2OCCC(C)C)o1

Second part, the compound before the results:

Row | SMILES | IC50 (Leishmania donovani) | IC50 (Leishmania amazonensis)
26 | N/C(=N\c1ccc(-c2ccc(-c3ccc(/N=C(\N)c4ccccn4)cc3OC3CCNCC3)o2)c(OC2CCNCC2)c1)c1ccccn1 | 59000 nM | > 10000 nM
27 | Cc1cccc(C(=N)Nc2ccc(-c3ccc(-c4ccc(NC(=N)c5cccc(C)n5)cc4C)o3)c(C)c2)n1 | > 50000 nM | 3100 nM
28 | N=C(Nc1ccc(-c2ccc(-c3ccc(NC(=N)c4ccccn4)cc3F)o2)c(F)c1)c1ccccn1 | 4200 nM | 1400 nM
29 | N=C(Nc1ccc(-c2ccc(-c3ccc(NC(=N)c4c[nH]cn4)cc3OC3CCCC3)o2)c(OC2CCCC2)c1)c1c[nH]cn1 | 14000 nM | > 10000 nM
30 | COC(=O)[C@H](N)CCOc1cc(NC(=N)c2ccccn2)ccc1-c1ccc(-c2ccc(NC(=N)c3ccccn3)cc2OCC[C@H](N)C(=O)OC)s1 | > 100000 nM | 5500 nM
31 | N=C(Nc1ccc(-c2ccc(-c3ccc(NC(=N)c4ccccn4)cc3O)o2)c(O)c1)c1ccccn1 | 1500 nM | 960 nM
32 | N=C(Nc1ccc(-c2ccc(-c3ccc(NC(=N)c4ccccn4)cc3OCc3ccccc3)o2)c(OCc2ccccc2)c1)c1ccccn1 | 4500 nM | 510 nM
33 | N=C(Nc1ccc(-c2ccc(-c3ccc(NC(=N)c4ccccn4)cc3Br)o2)c(Br)c1)c1ccccn1 | 1200 nM | 620 nM
34 | Cc1c(-c2ccc(NC(=N)c3ccccn3)cc2)oc(-c2ccc(NC(=N)c3ccccn3)cc2)c1C | 370 nM | 110 nM
35 | N=C(Nc1ccc(-c2ccc(-c3ccc(NC(=N)c4ccccn4)nc3)o2)cn1)c1ccccn1 | > 50000 nM | > 10000 nM
36 | N=C(Nc1ccc(-c2ccc(-c3ccc(NC(=N)c4ccccn4)cc3OC3CCCC3)o2)c(OC2CCCC2)c1)c1ccccn1 | 1400 nM | 170 nM
37 | N=C(Nc1ccc(-c2ccc(-c3ccc(NC(=N)c4ncccn4)cc3OC3CCCC3)o2)c(OC2CCCC2)c1)c1ncccn1 | 1500 nM | 210 nM
38 | N=C(Nc1cnc(-c2ccc(-c3cnc(NC(=N)c4ccccn4)cn3)o2)cn1)c1ccccn1 | > 100000 nM | > 10000 nM
39 | N=C(Nc1ncc(-c2ccc(-c3cnc(NC(=N)c4ccccn4)nc3)o2)cn1)c1ccccn1 | > 100000 nM | > 10000 nM
40 | N=C(Nc1ccc(-c2ccc(-c3ccc(NC(=N)c4cnccn4)cc3)o2)cc1)c1cnccn1 | > 100000 nM | > 10000 nM
41 | N=C(Nc1ccc(-c2ccc(-c3ccc(NC(=N)c4ccccn4)cc3OCC(F)(F)F)o2)c(OCC(F)(F)F)c1)c1ccccn1 | 1100 nM | 250 nM
42 | CC(C)N1CCC(Oc2cc(NC(=N)c3ccccn3)ccc2-c2ccc(-c3ccc(NC(=N)c4ccccn4)cc3OC3CCN(C(C)C)CC3)o2)CC1 | 28000 nM | 2100 nM
43 | N=C(Nc1ccc(-c2ccc(-c3ccc(NC(=N)c4ccc(Cl)cn4)cc3OC3CCCC3)o2)c(OC2CCCC2)c1)c1ccc(Cl)cn1 | > 100000 nM | > 10000 nM
44 | N=C(Nc1ccc(-c2ccc(-c3ccc(NC(=N)c4ccc(Br)cn4)cc3OC3CCCC3)o2)c(OC2CCCC2)c1)c1ccc(Br)cn1 | > 100000 nM | > 10000 nM
45 | CC(C)COc1cc(NC(=N)c2ccc(Br)cn2)ccc1-c1ccc(-c2ccc(NC(=N)c3ccc(Br)cn3)cc2OCC(C)C)o1 | > 50000 nM | > 10000 nM
46 | CC(=N)Nc1ccc(-c2ccc(-c3ccc(NC(C)=N)cc3OC3CCCC3)o2)c(OC2CCCC2)c1 | 41000 nM | 4700 nM
47 | CC(C)(C)CCOc1cc(NC(=N)c2ccccn2)ccc1-c1ccc(-c2ccc(NC(=N)c3ccccn3)cc2OCCC(C)(C)C)o1 | 28000 nM | > 10000 nM
48 | Cc1cc(NC(=N)c2ccccn2)ccc1-c1ccc(-c2ccc(NC(=N)c3ccccn3)cc2C)o1 | 670 nM | 290 nM
49 | N=C(Nc1ccc(-c2cc(-c3ccccc3)c(-c3ccc(NC(=N)c4ccccn4)cc3)o2)cc1)c1ccccn1 | 1700 nM | 110 nM
50 | N=C(Nc1ccc(-c2ccc(-c3ccc(NC(=N)c4ccccn4)cc3Cl)o2)c(Cl)c1)c1ccccn1 | 2000 nM | 560 nM
51 | COc1cc(NC(=N)c2ccccn2)ccc1-c1ccc(-c2ccc(NC(=N)c3ccccn3)cc2OC)o1 | 530 nM | 370 nM
52 | Cc1ccc(C(=N)Nc2ccc(-c3ccc(-c4ccc(NC(=N)c5ccc(C)cn5)cc4C)o3)c(C)c2)nc1 | 840 nM | 160 nM
53 | N=C(Nc1ccc(-c2ccc(-c3ccc(NC(=N)c4ccccn4)cc3)o2)cc1)c1ccccn1 | 1600 nM | 530 nM
